Converted amounts (≈) assume the structure as drawn. The source made the active and inactive calls. The rule behind the calls is not given here.
Legend:
[1] = test system: Human alphaherpesvirus 1; test: Antiviral activity against Human herpesvirus 1 KOS ATCC VR-1493 infected in African green monkey Vero 76 cells assessed as reduction of virus-plaque formation after 3 days by crystal violet staining; assay type: functional, organism-based; conditions: Human alphaherpesvirus 1, KOS ATCC VR1493, Vero, 72 h
Outline: (§1)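 Plaque reduction: Vero-76 at 2x10^5 cells/well grown to confluent monolayers, infected 2 h at 50–100 PFU/well; after removing unadsorbed virus, overlay of D-MEM, 1% inactivated FBS, 0.75% methylcellulose with or without serial compound dilutions; 3 days at 37°C, fixed and stained with crystal violet in 50% ethanol, plaques counted; EC50 by linear regression.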

[2] = test system: Staphylococcus epidermidis; test: Antimicrobial activity against Staphylococcus epidermidis ATCC 35984 after 18 hrs by twofold serial microdilution method; assay type: functional; conditions: ATCC 35984, 18 h
[3] = test system: Bacillus subtilis; test: Antimicrobial activity against Bacillus subtilis ATCC 6633 at 400 ug after 18 hrs by disc-diffusion method; assay type: functional; conditions: ATCC 6633, 18 h, read-out: IZ
Outline: (§2)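 Disc diffusion on Mueller-Hinton II agar per CLSI; 9 mm paper discs loaded with 400 µg compound from DMSO solution, dried, placed on agar; growth inhibition zone diameter read after 18 h at 35°C.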

[4] = test system: Enterococcus hirae; test: Antimicrobial activity against Enterococcus hirae ATCC 10541 at 400 ug after 18 hrs by disc-diffusion method; assay type: functional; conditions: for zone of inhibition at 400 µg/disc: ATCC 10541, 18 h, read-out: IZ; outline: as §2
[5] = test system: Micrococcus luteus; test: Antimicrobial activity against Micrococcus luteus ATCC 10240 at 400 ug after 18 hrs by disc-diffusion method; assay type: functional; conditions: ATCC 10240, 18 h, read-out: IZ; outline: as §2
[6] = test system: Micrococcus luteus; test: Antimicrobial activity against Micrococcus luteus ATCC 9341 at 400 ug after 18 hrs by disc-diffusion method; assay type: functional; conditions: ATCC 9341, 18 h, read-out: IZ; outline: as §2
[7] = test system: Staphylococcus aureus; test: Antimicrobial activity against Staphylococcus aureus NCTC 4163 after 18 hrs by twofold serial microdilution method; assay type: functional; conditions: NCTC 4163, 18 h
[8] = test system: Mycobacterium tuberculosis; test: Antimycobacterial activity against Mycobacterium tuberculosis H37Rv ATCC 25618; assay type: functional
Outline: (§3)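 Classical test-tube successive-dilution method in Youmans' modification of Proskauer and Beck liquid medium with 10% bovine serum. Inoculum came from 14-day cultures. DMSO stock was 10 mg/mL, diluted geometrically in medium. Tubes were incubated at 37 °C. Concentrations tested were 3.1, 6.2, 12.5, 25, 50 and 100 µg/ml. MIC is the minimum concentration inhibiting growth relative to compound-free tubes.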

[9] = test system: Enterococcus faecalis; test: Antimicrobial activity against Enterococcus faecalis ATCC 29212 at 400 ug after 18 hrs by disc-diffusion method; assay type: functional; conditions: ATCC 29212, 18 h, read-out: IZ; outline: as §2
[10] = test system: Staphylococcus epidermidis; test: Antimicrobial activity against Staphylococcus epidermidis ATCC 12228 after 18 hrs by twofold serial microdilution method; assay type: functional; conditions: ATCC 12228, 18 h
[11] = test system: Staphylococcus epidermidis; test: Antimicrobial activity against Staphylococcus epidermidis ATCC 12228 at 400 ug after 18 hrs by disc-diffusion method; assay type: functional; conditions: ATCC 12228, 18 h, read-out: IZ; outline: as §2
[12] = test system: Coxsackievirus B5; test: Antiviral activity against Human coxsackievirus B5 ATCC VR-29 infected in African green monkey Vero 76 cells assessed as reduction of virus-plaque formation after 3 days by crystal violet staining; assay type: functional, organism-based; conditions: Enterovirus B, ATCC VR-29, Vero, 72 h; outline: as §1
[13] = test system: Bacillus cereus; test: Antimicrobial activity against Bacillus cereus ATCC 11778 at 400 ug after 18 hrs by disc-diffusion method; assay type: functional; conditions: ATCC 11778, 18 h, read-out: IZ; outline: as §2
[14] = test system: Mammalian orthoreovirus 1; test: Antiviral activity against Reovirus type-1 ATCC VR-214 infected in BHK cells assessed as protection against virus-induced cytopathogenicity after 3 to 4 days by MTT assay; assay type: functional, cell-based; conditions: Mammalian orthoreovirus 1, ATCC VR-214, BHK
Outline: (§4)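 Cells seeded in 96-well plates (BHK 5x10^4, MDBK 3x10^4 cells/well), grown overnight to confluence, infected at m.o.i. 0.01 (BHK for Reo-1, MDBK for BVDV); serial compound dilutions in maintenance medium with 0.5% inactivated FBS added after 1 h; viability by MTT after 3–4 days at 37°C; EC50 for 50% protection by linear regression.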

[15] = test system: Staphylococcus aureus; test: Antimicrobial activity against Staphylococcus aureus ATCC 29213 at 400 ug after 18 hrs by disc-diffusion method; assay type: functional; conditions: ATCC 29213, 18 h, read-out: IZ; outline: as §2
[16] = test system: Staphylococcus aureus; test: Antimicrobial activity against Staphylococcus aureus ATCC 29213 after 18 hrs by twofold serial microdilution method; assay type: functional; conditions: ATCC 29213, 18 h
[17] = test system: Vaccinia virus; test: Antiviral activity against Human Vaccinia virus ATCC VR-1549 infected in African green monkey Vero 76 cells assessed as reduction of virus-plaque formation after 3 days by crystal violet staining; assay type: functional, organism-based; conditions: Orthopoxvirus vaccinia, ATCC VR-1549, Vero, 72 h
[18] = Cytotoxicity against African green monkey Vero 76 cells assessed as cell viability after 48 to 96 hrs by crystal violet staining; assay type: cell-based; conditions: chlorocebus sabaeus
[19] = test system: Staphylococcus aureus; test: Antimicrobial activity against Staphylococcus aureus ATCC 6538 at 400 ug after 18 hrs by disc-diffusion method; assay type: functional; conditions: ATCC 6538, 18 h, read-out: IZ; outline: as §2
[20] = Cytotoxicity against human MT4 cells; assay type: cell-based
[21] = test system: Human immunodeficiency virus 1; test: Antiviral activity against HIV1 3B infected in human MT4 cells assessed as protection against virus-induced cytopathogenicity by MTT assay; assay type: functional, organism-based; conditions: Human immunodeficiency virus 1, 3B
[22] = Cytotoxicity against bovine MDBK cells assessed as cell viability after 48 to 96 hrs by MTT assay; assay type: cell-based, Bos taurus; conditions: cattle
[23] = test system: Staphylococcus aureus; test: Antimicrobial activity against Staphylococcus aureus NCTC 4163 at 400 ug after 18 hrs by disc-diffusion method; assay type: functional; conditions: NCTC 4163, 18 h, read-out: IZ; outline: as §2
[24] = test system: Proteus vulgaris; test: Antimicrobial activity against Proteus vulgaris NCTC 4635 at 400 ug after 18 hrs by disc-diffusion method; assay type: functional; outline: as §2
[25] = test system: Vesicular stomatitis virus; test: Antiviral activity against Vesicular stomatitis virus ATCC VR 1540 infected in African green monkey Vero 76 cells assessed as reduction of virus-plaque formation after 2 days by crystal violet staining; assay type: functional, organism-based; conditions: ATCC VR 1540, Vero, 48 h
[26] = test system: Staphylococcus epidermidis; test: Antimicrobial activity against Staphylococcus epidermidis ATCC 35984 at 400 ug after 18 hrs by disc-diffusion method; assay type: functional; conditions: ATCC 35984, 18 h, read-out: IZ; outline: as §2
[27] = test system: Staphylococcus aureus; test: Antimicrobial activity against Staphylococcus aureus ATCC 6538 after 18 hrs by twofold serial microdilution method; assay type: functional; conditions: ATCC 6538, 18 h
[28] = test system: Yellow fever virus; test: Antiviral activity against Yellow fever virus 17D infected in BHK cells assessed as protection against virus-induced cytopathogenicity after 3 to 4 days by MTT assay; assay type: functional, cell-based
[29] = test system: Poliovirus 1; test: Antiviral activity against Poliovirus type 1 ATCC VR-1562 infected in African green monkey Vero 76 cells assessed as reduction of virus-plaque formation after 2 days by crystal violet staining; assay type: functional, organism-based; conditions: Enterovirus C, ATCC VR-1562, Vero, 48 h
[30] = test system: Mycobacterium tuberculosis; test: Antimycobacterial activity against drug-sensitive Mycobacterium tuberculosis Spec. 192; assay type: functional; outline: as §3
[31] = test system: Staphylococcus aureus; test: Antimicrobial activity against Staphylococcus aureus ATCC 25923 at 400 ug after 18 hrs by disc-diffusion method; assay type: functional; conditions: ATCC 25923, 18 h, read-out: IZ; outline: as §2
[32] = Cytotoxicity against BHK cells assessed as cell viability after 48 to 96 hrs by MTT assay; assay type: cell-based, Mesocricetus auratus; conditions: hamster
[33] = Antiviral activity against Bovine viral diarrhea virus 1-NADL ATCC VR-534 infected in MDBK cells assessed as protection against virus-induced cytopathogenicity after 3 to 4 days by MTT assay; assay type: functional, cell-based; conditions: Bovine viral diarrhea virus isolates and strains, ATCC VR-534, MDBK; outline: as §4
[34] = test system: Staphylococcus aureus; test: Antimicrobial activity against Staphylococcus aureus ATCC 25923 after 18 hrs by twofold serial microdilution method; assay type: functional; conditions: ATCC 25923, 18 h

Row | Structure (SMILES) | EC50 [1] | MIC [2] | zone of inhibition at 400 µg/disc [3] | zone of inhibition at 400 µg/disc [5] | zone of inhibition at 400 µg/disc [6] | MIC [7] | MIC [8] | zone of inhibition at 400 µg/disc [9] | MIC [10] | zone of inhibition at 400 µg/disc [11] | EC50 [12] | zone of inhibition at 400 µg/disc [13] | EC50 [14] | zone of inhibition at 400 µg/disc [15] | MIC [16] | EC50 [17] | CC50 [18] | zone of inhibition at 400 µg/disc [19] | CC50 [20] | EC50 [21] | other results
1 | CSCCCNC(=S)Nc1cccc(C(F)(F)F)c1 | > 100 µM | 64 µg/mL (≈ 208 µM) | 18 mm | 16 mm | 20 mm | 32 µg/mL (≈ 104 µM) | 50 µg/mL (≈ 162 µM) | 13 mm | 32 µg/mL (≈ 104 µM) | 20 mm | > 100 µM | 19 mm | > 100 µM | 18 mm | 32 µg/mL (≈ 104 µM) | > 100 µM | > 100 µM | 18 mm | 43 µM | > 43 µM | inhibition zone (IZ) [4]: inactive; CC50 [22]: > 100 µM; zone of inhibition at 400 µg/disc [23]: 19 mm; inhibition zone (IZ) [24]: inactive; EC50 [25]: > 100 µM; zone of inhibition at 400 µg/disc [26]: 16 mm; MIC [27]: 32 µg/mL (≈ 104 µM); EC50 [28]: > 100 µM; EC50 [29]: > 100 µM; MIC [30]: 100 µg/mL (≈ 324 µM); zone of inhibition at 400 µg/disc [31]: 18 mm; CC50 [32]: > 100 µM; EC50 [33]: > 100 µM; MIC [34]: 32 µg/mL (≈ 104 µM)
2 | Fc1ccc(NC(=S)Nc2cccc(C(F)(F)F)c2)cc1 | > 40 µM | 16 µg/mL (≈ 50.9 µM) | 25 mm | 28 mm | 28 mm | 8 µg/mL (≈ 25.5 µM) | 25 µg/mL (≈ 79.5 µM) | 20 mm | 16 µg/mL (≈ 50.9 µM) | 26 mm | > 40 µM | 23 mm | > 26 µM | 25 mm | 16 µg/mL (≈ 50.9 µM) | > 40 µM | 40 µM | 25 mm | 31 µM | > 31 µM | zone of inhibition at 400 µg/disc [4]: 30 mm; CC50 [22]: 41 µM; zone of inhibition at 400 µg/disc [23]: 27 mm; zone of inhibition at 400 µg/disc ([24]; NCTC 4635, 18 h, read-out: IZ): 14 mm; EC50 [25]: > 40 µM; zone of inhibition at 400 µg/disc [26]: 25 mm; MIC [27]: 16 µg/mL (≈ 50.9 µM); EC50 [28]: > 26 µM; EC50 [29]: > 40 µM; MIC [30]: 25 µg/mL (≈ 79.5 µM); zone of inhibition at 400 µg/disc [31]: 23 mm; CC50 [32]: 26 µM; EC50 [33]: > 41 µM; MIC [34]: 8 µg/mL (≈ 25.5 µM)
3 | COC(=O)c1ccccc1NC(=S)Nc1cccc(C(F)(F)F)c1 | > 100 µM | 64 µg/mL (≈ 181 µM) | 20 mm | 24 mm | 25 mm | 32 µg/mL (≈ 90.3 µM) | > 100 µg/mL | 14 mm | 64 µg/mL (≈ 181 µM) | 26 mm | > 100 µM | 19 mm | > 100 µM | 23 mm | 32 µg/mL (≈ 90.3 µM) | > 100 µM | > 100 µM | 25 mm | > 100 µM | > 100 µM | zone of inhibition at 400 µg/disc [4]: 11 mm; CC50 [22]: > 100 µM; zone of inhibition at 400 µg/disc [23]: 25 mm; inhibition zone (IZ) [24]: inactive; EC50 [25]: > 100 µM; zone of inhibition at 400 µg/disc [26]: 24 mm; MIC [27]: 32 µg/mL (≈ 90.3 µM); EC50 [28]: > 100 µM; EC50 [29]: > 100 µM; MIC [30]: > 100 µg/mL; zone of inhibition at 400 µg/disc [31]: 24 mm; CC50 [32]: > 100 µM; EC50 [33]: > 100 µM; MIC [34]: 32 µg/mL (≈ 90.3 µM)

From ChEMBL document CHEMBL3616436, “Synthesis, cytotoxicity and antimicrobial activity of thiourea derivatives incorporating 3-(trifluoromethyl)phenyl moiety” (Eur J Med Chem, 2015)
